Results collected from several papers.
Protocols differ between the studies behind these lines. ≈ marks a conversion by molar mass, not a printed value.

SMILES | tested on | test | system | conditions | endpoint | value
O=C(O)c1cn(C2CC2)c2cc(N3CCNCC3)c(F)cc2c1=O | Serratia marcescens | microbial growth | DSM30121 |  | MIC | 0.5 µg/mL (≈ 1.51 µM)
CN(C)[C@@H]1C(O)=C(C(N)=O)C(=O)[C@@]2(O)C(O)=C3C(=O)c4c(O)c(N)nc(Cl)c4C[C@H]3C[C@@H]12 | Enterobacter cloacae | microbial growth, broth dilution | ATCC13047 |  | MIC | 1 µg/mL (≈ 2.15 µM)
C=CCn1c(-c2ccc([N+](=O)[O-])cc2)nc2ccccc21 | human Rhabdomyosarcoma cell | cell growth or viability, MTT |  |  | IC50 | 32.6 µM
C[C@@H](Oc1cc(-c2cnn(C3CCNCC3)c2)cnc1N)c1c(Cl)ccc(F)c1Cl | NCI-H3122 | cell growth or viability, MTT |  | 5 µg/mL, 72 h | inhibition | 85.8%
O=[N+]([O-])c1cccc(-c2nc3ccccc3[nH]2)c1 | human Rhabdomyosarcoma cell | cell growth or viability, MTT |  | 48 h | IC50 | 50.3 µM
CN(C)c1ccc(O)c2c1C[C@H]1C[C@H]3[C@H](N(C)C)C(O)=C(C(N)=O)C(=O)[C@@]3(O)C(O)=C1C2=O | Enterobacter cloacae | microbial growth, broth dilution | ATCC13047 |  | MIC | 2 µg/mL (≈ 4.37 µM)
Cc1cc(Nc2ncc(Cl)c(Nc3ccccc3S(=O)(=O)C(C)C)n2)c(OC(C)C)cc1C1CCNCC1 | NCI-H3122 | cell growth or viability, MTT |  | 10 µg/mL, 72 h | inhibition | 93%
CN(C)[C@@H]1C(O)=C(C(N)=O)C(=O)[C@@]2(O)C(O)=C3C(=O)c4c(O)c(-c5ccccc5)nc(Cl)c4C[C@H]3C[C@@H]12.Cl | Enterobacter cloacae | microbial growth, broth dilution | ATCC13047 |  | MIC | > 32 µg/mL
C/C=C(\C)c1cc(OC(=O)c2c(O)c(C)c(O)c(Cl)c2/C(C)=C/C)c(C)c(O)c1C(=O)O | Enterococcus gallinarum | microbial growth, broth dilution | GALLINARUM |  | MIC | 64 µg/mL (≈ 139 µM)
O=[N+]([O-])c1ccc(-c2nc3ccccc3n2Cc2ccccc2)cc1 | human Rhabdomyosarcoma cell | cell growth or viability, MTT |  |  | IC50 | 7.44 µM
